These results are taken from ChEMBL document CHEMBL1221254, “Succinic acid amides as P2-P3 replacements for inhibitors of interleukin-1beta converting enzyme (ICE or caspase 1)” (Bioorg Med Chem Lett, 2010).

A short description of data set [1]: Selectivity ratio of human ICE to caspase 4.
A short description of data set [2]: Half life in Wistar rat at 25 mg/kg, po. The arrangement: dose 25 mg/kg, route oral. The format is ADME, organism-based. Particulars: in vivo. The procedure, abridged:
(§1)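 Wistar rats received 25 mg/kg orally in a vehicle of 10% DMSO, 11.25% Trappsol and D5W. Compound was measured in blood by LC/MS.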

The nature of data set [3]: Selectivity ratio of human ICE to caspase 6.
A short description of data set [4]: Selectivity ratio of human ICE to caspase 8.
Data set [5] can be described thus: Selectivity ratio of human ICE to caspase 3.
A further data set concerns Mus musculus. Kind of data set: Reduction of IL1-beta level in human PBMC cells xenografted SCID mouse at 3 mg/kg, iv after 2 hrs. The format is functional. The arrangement: scale not given: the % may be the effect or the level left. The procedure, abridged: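 huSCID model: SCID mice were injected with human PBMC 15 min before the start. At time zero they received LPS at 5 mg/kg iv. Compound was given at 3 mg/kg iv, and mice were bled at 2 h.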

Data set [6] addresses T1, Caspase-1 (Mus musculus, UniProt P29452).
T1 sequence (P29452 whole entry): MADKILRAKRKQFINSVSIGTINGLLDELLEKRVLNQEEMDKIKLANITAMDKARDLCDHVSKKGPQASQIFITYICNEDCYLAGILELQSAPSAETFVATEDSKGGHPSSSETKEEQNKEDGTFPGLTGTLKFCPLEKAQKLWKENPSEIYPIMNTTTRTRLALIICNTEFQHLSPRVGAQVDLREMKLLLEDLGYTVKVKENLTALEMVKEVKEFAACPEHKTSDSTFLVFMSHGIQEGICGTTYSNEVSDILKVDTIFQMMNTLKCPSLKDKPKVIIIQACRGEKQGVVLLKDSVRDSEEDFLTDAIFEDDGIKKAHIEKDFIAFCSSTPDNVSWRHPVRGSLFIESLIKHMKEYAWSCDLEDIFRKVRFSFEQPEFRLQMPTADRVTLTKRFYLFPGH
Kind of data set: Inhibition of mouse ICE.

In data set [7] the target is T2, Caspase-1 (Homo sapiens, UniProt P29466).
T2 sequence (P29466 whole entry): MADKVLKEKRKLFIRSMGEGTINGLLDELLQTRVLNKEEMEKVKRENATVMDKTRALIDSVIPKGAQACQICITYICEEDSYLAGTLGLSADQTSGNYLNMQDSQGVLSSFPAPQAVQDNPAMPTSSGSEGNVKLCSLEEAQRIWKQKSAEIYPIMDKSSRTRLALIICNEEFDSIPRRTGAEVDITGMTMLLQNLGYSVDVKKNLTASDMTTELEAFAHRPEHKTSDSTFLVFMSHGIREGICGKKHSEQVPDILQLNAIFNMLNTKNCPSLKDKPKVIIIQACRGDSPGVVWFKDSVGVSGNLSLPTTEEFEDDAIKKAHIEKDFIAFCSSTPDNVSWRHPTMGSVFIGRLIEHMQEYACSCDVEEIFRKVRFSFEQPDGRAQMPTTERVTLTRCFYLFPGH
Put plainly: Inhibition of human ICE.

The subject of a further data set is PBMC. Kind of data set: Inhibition of LPS-induced IL1-beta production in human PBMC by ELISA. The format is functional, cell-based. The method, boiled down:
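Human PBMC were suspended in RPMI 1640 with glutamine, penicillin, streptomycin and 2% human AB serum, at 10^6 cells per well. Cells were stimulated overnight with 10 ng/mL LPS, with or without inhibitor. Mature IL-1β in the harvested medium was measured by ELISA.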

The nature of data set [8]: Oral bioavailability in Wistar rat at 25 mg/kg. The format is ADME, organism-based. Particulars: in vivo. The method, boiled down:
as §1

The species entered for a further data set is Homo sapiens. Put plainly: Half life in human plasma.

Some results are limits rather than exact numbers.

Turning to `CCOC1OC(=O)C[C@@H]1NC(=O)[C@@H](CC(=O)NCCc1cccc2ncccc12)C(C)C` (some centres not stated), the Selectivity ratio in data set [1], in data set [3], in data set [4] and in data set [5] was more than 200 each time. Further, the half-life in [2] is 0.87 h.
Consider `CCO[C@@H]1OC(=O)CC1NC(=O)[C@@H]1CCCN2C(=O)CC[C@H](NC(=O)c3nccc4ccccc34)C(=O)N12` (some centres not stated), for which the Selectivity ratio in data set [1], in data set [3], in data set [4] and in [5] was more than 200 throughout. For the same molecule, the half-life in data set [2] is 0.87 h.
In the case of `O=C[C@H](CC(=O)O)NC(=O)[C@@H]1CCCN2C(=O)CC[C@H](NC(=O)c3nccc4ccccc34)C(=O)N12` [VRT-18858], the Activity in the data set on Mus musculus turned out to be 62%. The Ki on Caspase-1 [6] is 7 nM; at Caspase-1 [7] it was 0.6 nM. Also, the IC50 at Caspase-1 [7] amounted to 3.4 nM; in the data set with PBMC, 380 nM.
In data set [8], `CCCO[C@H]1OC(=O)C[C@@H]1NC(=O)[C@@H](CC(=O)NCCc1cccc2ncccc12)C(C)C` returned a bioavailability of 35%. The Selectivity ratio in [1], in [3], in data set [4] and in data set [5] was more than 200 each time. The half-life in the data set listed under Homo sapiens is 10 h.
On to `CC(C)[C@H](CC(=O)NCCc1cccc2ncccc12)C(=O)N[C@H]1CC(=O)O[C@@H]1OC1CCCC1`, for which the bioavailability in [8] came to 5%. Also, the Selectivity ratio in data set [1], in [3], in [4] and in data set [5] was more than 200 each time. The molecule further gave a half-life in the data set listed under Homo sapiens of 5.1 h.
In the case of `CCOC1OC(=O)C[C@@H]1NC(=O)[C@@H](CC(=O)NCCc1c(C)[nH]c2ccccc12)C(C)C` (some centres not stated), the Selectivity ratio in [1], in [3], in data set [4] and in [5] was more than 200 each time. Further, the half-life in data set [2] is 1.27 h.
In data set [8], `CCO[C@@H]1OC(=O)C[C@@H]1NC(=O)[C@@H](CC(=O)NCCc1cccc2ncccc12)C(C)C` came in with a bioavailability of 25%. Moreover, the Selectivity ratio in [1], in data set [3], in data set [4] and in [5] was more than 200 in each case. In addition, the half-life in the data set filed under Homo sapiens was 0.87 h.
In the case of `Cc1[nH]c2ccccc2c1CCNC(=O)C[C@H](C(=O)N[C@H](C=O)CC(=O)O)C(C)C`, the Activity in the data set on Mus musculus was 54%. Moreover, the Ki amounted to 13.4 nM on Caspase-1 [6] and 1.29 nM at Caspase-1 [7]. Moreover, the IC50 at Caspase-1 [7] was found to be 18 nM; in the data set on PBMC, 1500 nM.
As for `CCOC1OC(=O)C[C@@H]1NC(=O)[C@@H](CC(=O)NCCn1c(C)nc2ccccc21)C(C)C` (some centres not stated), the Selectivity ratio in data set [1], in data set [3], in data set [4] and in data set [5] was more than 200 each time. The same molecule gave a half-life in [2] of 1.6 h.
As to `CC(=O)N[C@@H](Cc1ccc(O)cc1)C(=O)N[C@H](C(=O)N[C@@H](C)C(=O)N[C@H](C=O)CC(=O)O)C(C)C`, the Selectivity ratio in data set [1], in [3], in data set [4] and in [5] was more than 200 throughout. This molecule also displayed an Activity in the data set with Mus musculus of 69%. In addition, the Ki at Caspase-1 [6] stood at 9 nM; on Caspase-1 [7], 0.7 nM. In addition, the IC50 is 17 nM at Caspase-1 [7] and 1200 nM in the data set with PBMC.
As for `CC(C)[C@H](CC(=O)NCCc1cccc2ncccc12)C(=O)N[C@H](C=O)CC(=O)O`, the Activity in the data set with Mus musculus is 52%. The Ki at Caspase-1 [6] stood at 14.4 nM; on Caspase-1 [7], 1.81 nM. In addition, the IC50 on Caspase-1 [7] worked out at 5.81 nM; with PBMC it was 650 nM.
Take `CCCO[C@@H]1OC(=O)C[C@@H]1NC(=O)[C@@H](CC(=O)NCCc1cccc2ncccc12)C(C)C`: the bioavailability in [8] was found to be 9%. Further, the Selectivity ratio in data set [1], in data set [3], in [4] and in data set [5] was more than 200 throughout. The molecule also gave a half-life in the data set listed under Homo sapiens of 2 h.
The molecule `Cc1nc2ccccc2n1CCNC(=O)C[C@H](C(=O)N[C@H](C=O)CC(=O)O)C(C)C` had an Activity in the data set on Mus musculus of 68%. Moreover, the affinity on Caspase-1 [6], expressed as Ki, was 18.7 nM. In addition, the IC50 on Caspase-1 [7] was determined as 23.8 nM; with PBMC, 2900 nM.

For orientation: half-life means the time in which the quantity being followed falls by half. The term Ki denotes the equilibrium dissociation constant of an inhibitor or competing ligand from its target. By IC50 is commonly meant the concentration that inhibits the measured activity by half. Usually bioavailability stands for dose-corrected exposure relative to a reference, in per cent.
